Rows were chosen to be rich in hits. Some 9.2% of all compounds tested hit in one or more screens of this group.
Dynein cargo inh = blocks dynein driven cargo transport along microtubules; z-score, hits read low; 220,000 compounds, 0.47% hits; 3617.4 mouse cells, GR-EGFP nuclear translocation imaging; test concentration mostly 20 µM; stimulated with dexamethasone, 1 µM; hits give low values;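 active means plate z-score of nuclear minus cytoplasmic receptor signal below a set negative limit, without overly bright fluorescence or cell loss, cut at about -3.5 in these data, passing the limit was not always enough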;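 further: z-score of nuclear minus cytoplasmic ring GR-EGFP intensity difference per well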
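Buffer or medium: tet-free medium with charcoal-stripped serum / Also added: dexamethasone agonist, 1.0 µM final, for 30 min / Timing: induction 48 h, compound 1 h, agonist 30 min / Measured by: high-content fluorescence imaging after fixation / Read-out: nuclear-to-cytoplasmic GR-EGFP distribution per well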
Autophagy mod = modulators of autophagy | MEF GFP-LC3 puncta imaging; test concentration mostly 10 µM | calls only at 10 µM (by protocol) | 190,000 compounds, 0.98% hits;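 active means percentage of spot-positive cells more than 3 SD above its plate mean, without a fluorescence outlier flag or 80% toxicity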
bCat KO growth = beta-catenin-lacking colon tumor cell growth suppression. HCT116 beta-catenin knockout viability, CellTiter-Glo, 60 h; hits give low values. viability, % at 10 µM. 140,000 compounds, 1.5% hits. AID 818;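 active means viability at or under a set limit, the compound median less 4 SD, cut at about 6% in these data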
HCT116 PTEN-null = suppresses growth of cells with PTEN deletion; HCT116 PTEN-null viability, CellTiter-Glo, 60 h; hits give low values; viability, % at 10 µM; 140,000 compounds, 1.2% hits; AID 827;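 active means viability at or below a set limit, 4 SD under the median of all tested compounds, cut at about 3.7% in these data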;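 further: PTEN knockout HCT116 line with beta catenin targeted HCT116 as companion control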
L major viab = reduces viability of Leishmania major promastigotes; resazurin fluorescence viability; inhibition, % at 10 µM; 200,000 compounds, 9% hits; AID 1063; in the data active means inhibition above about 50%;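 further: promastigotes grown with compound for 44 hours at 28 °C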
Hits are given with their value; n = inactive; x = no result shown; + = active, no number.

SMILES | Dynein cargo inh | Autophagy mod | bCat KO growth | HCT116 PTEN-null | L major viab
Cc1onc(-c2ccccc2)c1C(=O)NC(=S)NNC(=O)c1ccccc1O | n | n | n | n | 66.9
COc1ccc2[nH]c3c(N4CCN(Cc5ccc6c(c5)OCO6)CC4)ncnc3c2c1 | n | n | n | n | 56
COc1ccc(CN2CCN(CCCCOc3ccc(Cl)cc3)CC2)c(OC)c1OC | n | n | x | x | n
Cc1ccc(C(=O)CSC2=C(C#N)C(c3ccco3)C3=C(CC(C)(C)CC3=O)N2)cc1 (stereo not drawn) | n | n | n | n | 90
CCOC(=O)c1c(C)n(C)c2ccc(OCC(O)CN3CCN(C)CC3)cc12 (stereo not drawn) | n | n | n | n | 75.9
CSCCC(NS(=O)(=O)c1ccc2ccccc2c1)C(=O)OCC(=O)c1ccc(C(C)C)cc1 (stereo not drawn) | n | n | n | n | 87
NC(=O)C1CCN(C(=O)OCc2ccccc2)CC1 | n | n | n | n | n
COc1ccccc1OCCN1CSC(=S)N(C)C1 | n | n | 4.0 | n | 100
COc1cc(NC(=O)c2ccc(-c3ccc(Br)cc3)o2)ccc1NC(=O)C(C)C | n | + | n | n | n
CNc1ccc(Br)cc(C(=O)/C=C/c2cc(OC)ccc2OC)c1=O | -4.1 | n | n | n | 89
Cc1cc(C)cc(N(CC(=O)NCc2ccco2)C(=O)CCC(=O)Nc2nccs2)c1 | n | n | x | x | 77.7
COc1ccc(C2SCC(=O)N2c2c(C)n(C)n(-c3ccccc3)c2=O)c(OC)c1 (stereo not drawn) | n | n | n | n | n
CCN1CCN(C(=S)Nc2ccc3nc(N4CCN(CC)CC4)cc(C)c3c2)CC1 | n | n | n | n | n
CC1Cc2ccccc2N1C(=O)CSc1nnc2n1C(C)(C)Cc1ccccc1-2 (stereo not drawn) | n | n | n | n | 52
CN1C(=O)NC(c2ccccc2)C2=C1CN(Cc1ccco1)C2=O (stereo not drawn) | n | n | n | n | n
CCCOc1ccc(C(=O)Nc2nc(C)c(Cc3ccc4c(c3)OCO4)s2)cc1 | n | n | n | n | 64
Cc1ccc2nc(NCc3ccccc3)[nH]c2c1 | n | + | n | n | 64.8
Cc1ccc(S(=O)(=O)N(CC(=O)N2CCCCCC2)c2ccccc2)cc1 | n | n | n | n | 74.6
CC(=O)OC1=C(C#N)Cn2ccc3cccc1c32 | n | n | n | n | n
Cc1ccc(C(=O)COC(=O)c2ccccc2N2C(=O)C3C4CCC(C4)C3C2=O)cc1C (stereo not drawn) | n | n | n | n | n
CCOC(=O)c1c(-c2ccc(C)o2)csc1NC(=O)CN1CCOCC1 | n | n | n | n | 88.6
Cc1ccc(CNc2cnn(C34CC5CC(CC(C5)C3)C4)c(=O)c2Cl)cc1 | n | n | n | n | n
Cc1c(NC(=O)C(C)OC(=O)c2ccc([N+](=O)[O-])s2)c(=O)n(-c2ccccc2)n1C (stereo not drawn) | n | n | x | x | 76.6
Cc1[nH]n2c(=O)cc(C(C)C)nc2c1-c1ccccc1 | n | n | n | n | n
Cc1ccc(S(=O)(=O)NCCC(=O)NC2CCCC2)cc1 | n | + | n | n | n
SMILES | Dynein cargo inh | Autophagy mod | bCat KO growth | HCT116 PTEN-null | L major viab
CC(C)CNC(=O)COc1ncnc2sccc12 | n | n | x | x | n
CCCOC(=O)C1=C(C)NC2=C(C(=O)CC(C)(C)C2)C1c1cccnc1 (stereo not drawn) | n | n | n | n | 90
Cc1ccc(-c2nnc(N3CCN(C(=O)CSc4ncn[nH]4)CC3)c3ccccc23)cc1 | n | n | n | n | n
COc1ccc(/C=N/NC(=O)CNC(=O)C2COc3ccccc3O2)cc1OC (stereo not drawn) | n | n | n | n | n
CCOC(=O)c1sc(Nc2nc3c(OC)cccc3s2)nc1C | n | n | n | n | 73
Cn1cc(Br)c(C(=O)Nc2ncc(Br)s2)n1 | n | + | x | x | n
Cc1cccc2cc(C(c3nnnn3CC3CCCO3)N3CCCC4(CCCCC4)C3)c(=O)[nH]c12 (stereo not drawn) | n | + | n | n | n
CCN(CC)CCCCCOc1ccccc1OC | n | n | n | n | n
COc1ccc(C)cc1NC(=O)CN1CCN(c2ccccc2F)CC1 | n | n | n | n | n
Cc1ccc(C)c(C(=O)COc2ccccc2[N+](=O)[O-])c1 | n | n | 1.9 | 1.6 | n
N/C(=N\OC(=O)CCCOc1ccccc1)c1ccccc1 | n | n | n | n | n
